Screening data as filed in PubChem BioAssay.
Biofilm kill mix – mixture kills Candida albicans biofilm cells; C. albicans biofilm persisters + clotrimazole, fluorescence viability; primary screen in compound mixtures of four per well; inhibition, % at 7.6 µM; actives 0.02% (n = 120,000); AID 1242;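 active means inhibition above 30.3% in the primary screen of four-compound pools, then above 30% when the compound was retested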;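 further: compounds exposed to preformed 24 h biofilms for 48 h; 0% = untreated biofilm control and 100% = clotrimazole plus chlorhexidine kill blank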
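Test system: C. albicans biofilms. Buffer or medium: RPMI/MOPS medium, pH 7.0. Timing: 48 h compound exposure at 37 °C. Technique: Alamar Blue fluorescence. Evaluation: percent inhibition of biofilm viability.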
S1P4 antag – antagonists of human S1P4 receptor. O95977. S1P4-expressing cells, antagonist mode, reporter read-out. inhibition, % at 4.98 µM. actives 0.26% (n = 220,000). AID 1510; in the data active means inhibition above about 29%;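 further: 0% = wells stimulated with agonist and 100% = vehicle wells without agonist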
Mdm2 ligase inh – blocks human Mdm2 ubiquitin ligase activity | Q00987 | cell-based MDM2 ubiquitination luciferase reporter, 2 h; 0 = plate control, 100 = twice control, blank-subtracted | signal enhancement, % at 5 µM | actives 0.11% (n = 210,000) | AID 1230;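 active means signal enhancement of 30% or more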;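 further: luminescence tracks abundance of the self-degrading MDM2-luciferase fusion protein; higher signal means inhibition of MDM2 E3 ligase activity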
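system = mammalian cells stably expressing self-ubiquitinating, self-degrading MDM2 E3–luciferase fusion | quantity = 2000 cells per well seeded | incubation = 4 h cell settling then 2 h compound exposure, 37 °C | signal = SteadyLite luminescence, 15 min reagent step | benchmarks = plate control and blank wells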
S1P3 antag – blocks the human S1P3 receptor | Q99500 | CHO S1P3 NFAT-BLA reporter, FRET fluorescence, antagonist mode | inhibition, % at 4.98 µM | actives 0.27% (n = 170,000) | AID 485;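 active means inhibition above the plate cutoff, the mean inhibition of test wells on that plate plus 3 SD, cut at about 28% in these data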;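 further: cells challenged with S1P at its EC80 of 0.8 µM; blue over green emission ratio from cleaved BLA substrate after 4 h stimulation; 0% = S1P-stimulated wells and 100% = unstimulated DMSO-only wells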
S1P4 ag – activates the human S1P4 receptor | actives 0.35% (n = 220,000) | O95977 | AID 1509 | activation, % at 4.98 µM | S1P4-expressing cell line, agonist reporter assay; in the data active means activation above about 11%;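 further: 0% = DMSO vehicle and 100% = reference agonist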
S1P4 ag conf – human S1P4 agonism, confirmation | activation, % at 4.98 µM | AID 1523 | shares compounds with S1P4 ag | S1P4 agonist cell-based reporter assay | actives 7% (n = 740); in the data active means activation above about 12%;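 further: 0% = vehicle and 100% = full reference agonist response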
S1P1 agonist – counter-screen for S1P4 agonists: agonists of human S1P1. shares compounds with S1P4 ag. S1P1 agonist cell-based assay, activation. activation, % at 4.98 µM. actives 4% (n = 740). AID 1563; in the data active means activation above about 21%;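 further: 0% = vehicle wells and 100% = reference agonist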
Target sequence (P21453 whole entry, looked up): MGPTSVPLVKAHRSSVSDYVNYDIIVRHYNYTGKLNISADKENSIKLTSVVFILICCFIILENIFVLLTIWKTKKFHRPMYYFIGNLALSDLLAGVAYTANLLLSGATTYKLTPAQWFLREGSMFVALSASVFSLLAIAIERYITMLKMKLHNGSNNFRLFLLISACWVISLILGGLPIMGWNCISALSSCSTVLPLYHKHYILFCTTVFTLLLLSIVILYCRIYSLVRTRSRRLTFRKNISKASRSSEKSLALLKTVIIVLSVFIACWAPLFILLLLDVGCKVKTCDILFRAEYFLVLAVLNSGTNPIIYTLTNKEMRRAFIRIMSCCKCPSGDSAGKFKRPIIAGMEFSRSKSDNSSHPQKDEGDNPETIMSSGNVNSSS
The depositor's hits bear a star; . = no result given. Shown are actives, neighbours in structure and some others; about 0.9% of the full set was active somewhere.

SMILES | Biofilm kill mix | S1P4 antag | Mdm2 ligase inh | S1P3 antag | S1P4 ag | S1P4 ag conf | S1P1 agonist
CCOC(=O)c1ccc(NC(=S)NNC(=O)C2(C)CC2(Cl)Cl)cc1 (centres undefined) | 9 | -23 | 3 | . | 1 | . | .
Clc1ccc(N2N=C(c3cccs3)CC2c2ccco2)cc1 (centres undefined) | . | -4 | 7 | . | 14* | 19* | 55*
Cc1ccc(/C=C/C(=O)O)cc1S(=O)(=O)N(CCO)CCO | 11 | 17 | -7 | -9 | 37* | -1 | -8
Cc1ncc([N+](=O)[O-])n1CC(=O)NCCc1ccccc1 | 9 | 3 | -19 | -15 | 16* | -1 | -1
Cc1c(C#N)sc(C(N)=O)c1C | 8 | -18 | -14 | -2 | 2 | . | .
c1ccc(C2=Nn3c(Cn4nnc5ccccc54)nnc3SC2)cc1 | 18 | -64 | -21 | 2 | 1 | . | .
COc1cccc(-n2nc(C(C)=O)c(C#N)c2-c2ccco2)c1 | 7 | 0 | -9 | -2 | 38* | -2 | -5
Cc1ccc(N/N=C(\C#N)C(N)=S)c(C)c1 | 7 | -1 | -4 | 3 | 20* | -1 | -2
COc1ccc(F)cc1S(=O)(=O)n1nnc2ccccc21 | -3 | -5 | -24 | -23 | 74* | -1 | 1
CCCCOC(=O)C1=C(N)N2C(=O)C(C)SC2=C(C(=O)OCC)C1c1ccc(O)c(OC)c1 (centres undefined) | -6 | -10 | -12 | 5 | 0 | . | .
CCOC(=O)c1c(C)[nH]c(C2=NNC(=Nc3ccccc3)SC2)c1C | 17 | -5 | -9 | 4 | 62* | -1 | -4
COc1cc(-n2c(=O)c3ccccc3n(Cc3cccc(C)c3)c2=O)cc(OC)c1OC | 8 | 0 | -9 | -27 | 31* | 2 | -3
CC(C)c1ccc(/C=C2\C(=O)N(CCN3CCOCC3)C(=S)N2C)cc1 | 10 | 4 | -14 | 1 | 43* | -1 | -4
CSc1nc2ncc(C(=O)O)c(N)n2n1 | 15 | 1 | -14 | -16 | 1 | . | .
Cc1cc(=O)c2ccccc2n1CC(=O)NCc1ccccc1 | 15 | -24 | 0 | 3 | 19* | -1 | -2
CCCCC(c1nnnn1CS(=O)(=O)c1ccc(C)cc1)N1CCN(C)CC1 (centres undefined) | 16 | -6 | -5 | -27 | 0 | . | .
O=C(c1ccco1)c1cn(CC(=O)N2CCCCCC2)c2ccccc12 | 9 | 3 | 0 | -16 | 1 | . | .
COc1ccccc1C(=O)Nc1nc2cc3c(cc2s1)OCO3 | 5 | 11 | -3 | -4 | 27* | -1 | 8
CC(=O)NS(=O)(=O)c1ccc(Nc2ccc([N+](=O)[O-])c3nonc23)cc1 | 17 | -14 | . | -6 | 1 | . | .
CCOC(=O)N1CCN(C(=O)CN(C2CCCCC2)S(=O)(=O)c2c(C)cc(C)cc2C)CC1 | . | 5 | -8 | . | 1 | . | .
Oc1ccc2ccccc2c1N=Nc1ccccc1F | 9 | 1 | -51 | -10 | 1 | . | .
Cc1c(Br)c(C(F)(F)F)nn1CC(=O)NCCCn1ccnc1 | 17 | -2 | -3 | -39 | 0 | . | .
Nc1nc(SCc2ccc(Cl)cc2Cl)n[nH]1 | . | 21 | -12 | 1 | 0 | . | .
NS(=O)(=O)c1ccc(CNC(=S)NC2CCCCC2)cc1 | 15 | 1 | -1 | 10 | -1 | . | .
CS(=O)(=O)Nc1ccc(C(=O)N2CCN(c3ccccc3)CC2)cc1 | . | -5 | -5 | . | 56* | -2 | -4
CCOCCCNS(=O)(=O)c1ccc(NC(=O)CN2C(=O)c3ccccc3C2=O)cc1 | 15 | -21 | -4 | -10 | 1 | . | .
COCCCn1c(=N)c(C(=O)NC2CCCCC2)cc2c(=O)n3ccccc3nc21 | 9 | -25 | -18 | . | 13* | 3 | 2
COC(=O)c1ccc(OCC(O)Cn2nnc3ccccc32)cc1 (centres undefined) | . | -19 | -5 | 4 | 1 | . | .
Cn1ncc2c(Nc3ccc([N+](=O)[O-])cc3)nc(Cl)nc21 | 18 | -9 | -8 | 9 | 1 | . | .
